Results on 1 compound are retold here after ChEMBL document CHEMBL1157613, “Salicylic acid based small molecule inhibitor for the oncogenic Src homology-2 domain containing protein tyrosine phosphatase-2 (SHP2)” (J Med Chem, 2010).

For assay [1], the target named is T1, Receptor-type tyrosine-protein phosphatase C (Homo sapiens, UniProt P08575).
T1 sequence (P08575 whole entry): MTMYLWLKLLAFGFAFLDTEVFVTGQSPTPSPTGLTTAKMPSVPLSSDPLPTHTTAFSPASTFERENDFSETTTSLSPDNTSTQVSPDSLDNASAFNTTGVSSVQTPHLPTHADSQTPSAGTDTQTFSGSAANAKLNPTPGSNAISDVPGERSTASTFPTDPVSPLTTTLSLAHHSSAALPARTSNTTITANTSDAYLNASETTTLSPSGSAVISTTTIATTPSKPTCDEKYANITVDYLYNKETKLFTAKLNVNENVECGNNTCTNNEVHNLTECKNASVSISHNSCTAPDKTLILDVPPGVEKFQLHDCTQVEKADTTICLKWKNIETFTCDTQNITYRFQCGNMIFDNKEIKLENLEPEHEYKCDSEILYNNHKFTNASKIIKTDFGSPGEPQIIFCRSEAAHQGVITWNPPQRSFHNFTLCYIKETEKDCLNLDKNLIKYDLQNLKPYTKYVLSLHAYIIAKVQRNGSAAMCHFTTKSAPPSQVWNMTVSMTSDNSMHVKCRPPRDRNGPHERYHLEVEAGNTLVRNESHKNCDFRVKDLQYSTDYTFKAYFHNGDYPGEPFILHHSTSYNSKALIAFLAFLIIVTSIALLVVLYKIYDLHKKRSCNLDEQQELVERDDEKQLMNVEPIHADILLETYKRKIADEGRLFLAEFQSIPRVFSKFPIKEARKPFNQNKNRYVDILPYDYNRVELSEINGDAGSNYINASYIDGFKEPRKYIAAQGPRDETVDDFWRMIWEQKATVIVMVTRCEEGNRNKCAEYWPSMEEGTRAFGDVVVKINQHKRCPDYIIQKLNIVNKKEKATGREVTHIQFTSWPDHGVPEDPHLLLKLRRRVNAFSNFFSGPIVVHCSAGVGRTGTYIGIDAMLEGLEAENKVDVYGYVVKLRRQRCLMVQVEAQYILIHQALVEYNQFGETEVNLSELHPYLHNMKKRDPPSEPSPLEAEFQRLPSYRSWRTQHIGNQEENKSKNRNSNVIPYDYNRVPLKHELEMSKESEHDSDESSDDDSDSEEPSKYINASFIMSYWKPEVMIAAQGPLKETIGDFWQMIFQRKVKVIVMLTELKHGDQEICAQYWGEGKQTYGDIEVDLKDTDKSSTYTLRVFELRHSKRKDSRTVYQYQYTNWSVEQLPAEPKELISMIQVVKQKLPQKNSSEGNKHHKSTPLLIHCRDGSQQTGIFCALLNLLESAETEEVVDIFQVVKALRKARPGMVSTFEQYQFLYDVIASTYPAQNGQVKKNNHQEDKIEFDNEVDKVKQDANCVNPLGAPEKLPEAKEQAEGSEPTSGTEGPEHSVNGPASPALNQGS
Briefly: Inhibition of CD45 expressed in Escherichia coli assessed as inhibition of p-nitrophenyl phosphate hydrolysis at pH 7 by spectrophotometry.

Assay [2] is filed under the species Mus musculus. Briefly: Antiproliferative activity against GM-CSF-stimulated C57/BL6 mouse low density BM-MNC expressing SHP2 D61Y mutant assessed as inhibition of hyperproliferation at 10 uM after 16 hrs by [3H]thymidine incorporation assay. It is filed as functional. The settings on record: C57Bl/6. The method in brief: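 Marrow low-density mononuclear cells from C57Bl/6 mice (Ficoll), prestimulated 24 h with SCF, G-CSF, Tpo (100 ng/mL), retrovirally transduced 48 h with wild-type SHP2, D61Y or E76K, EGFP-sorted. Starved 4 h in 0.2% BSA; 5 × 10^4 cells cultured 16 h in GM-CSF 0-1 ng/mL ± 10 μM compound, then pulsed with 1.0 μCi [3H]thymidine for 6-8 h; counts per minute; n = 3.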
On the technique in general: Incorporation of labelled thymidine or its analogues reports DNA synthesis.

In assay [3] the target is T2, Low molecular weight phosphotyrosine protein phosphatase (Homo sapiens, UniProt P24666).
T2 sequence (P24666 whole entry): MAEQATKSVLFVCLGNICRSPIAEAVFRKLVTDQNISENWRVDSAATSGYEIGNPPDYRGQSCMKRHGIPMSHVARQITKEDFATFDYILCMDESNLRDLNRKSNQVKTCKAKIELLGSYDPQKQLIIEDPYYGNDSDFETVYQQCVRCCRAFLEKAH
Briefly: Inhibition of LMWPTP expressed in Escherichia coli assessed as inhibition of p-nitrophenyl phosphate hydrolysis at pH 7 by spectrophotometry.

Assay [4] deals with Dual specificity protein phosphatase 3 (Homo sapiens, UniProt P51452). Briefly: Inhibition of VHR expressed in Escherichia coli assessed as inhibition of p-nitrophenyl phosphate hydrolysis at pH 7 by spectrophotometry.
The target of assay [5] is T3, Dual specificity protein phosphatase CDC14A (Homo sapiens, UniProt Q9UNH5).
T3 sequence (Q9UNH5 whole entry): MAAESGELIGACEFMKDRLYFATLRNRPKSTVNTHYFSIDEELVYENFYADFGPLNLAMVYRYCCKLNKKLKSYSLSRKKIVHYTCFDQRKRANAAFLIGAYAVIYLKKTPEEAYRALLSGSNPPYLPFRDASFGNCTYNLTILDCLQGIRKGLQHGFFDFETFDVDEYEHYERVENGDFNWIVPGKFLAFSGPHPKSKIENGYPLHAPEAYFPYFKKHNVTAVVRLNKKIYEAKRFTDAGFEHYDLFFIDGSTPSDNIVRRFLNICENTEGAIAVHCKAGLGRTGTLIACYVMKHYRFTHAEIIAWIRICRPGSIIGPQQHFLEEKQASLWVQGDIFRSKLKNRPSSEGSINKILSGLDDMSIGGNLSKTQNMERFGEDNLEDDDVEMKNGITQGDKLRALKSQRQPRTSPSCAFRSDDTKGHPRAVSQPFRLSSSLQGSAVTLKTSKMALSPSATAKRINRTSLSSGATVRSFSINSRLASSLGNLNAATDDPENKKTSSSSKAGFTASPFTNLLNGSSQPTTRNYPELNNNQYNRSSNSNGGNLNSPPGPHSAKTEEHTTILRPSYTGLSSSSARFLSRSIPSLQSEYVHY
Briefly: Inhibition of Cdc14A expressed in Escherichia coli assessed as inhibition of p-nitrophenyl phosphate hydrolysis at pH 7 by spectrophotometry.

Active and inactive are the calls of the source. The rule behind the calls is not given here. Where only a bound is given, the exact number is not on record here.

Dual specificity protein phosphatase 3, sequence (P51452 whole entry): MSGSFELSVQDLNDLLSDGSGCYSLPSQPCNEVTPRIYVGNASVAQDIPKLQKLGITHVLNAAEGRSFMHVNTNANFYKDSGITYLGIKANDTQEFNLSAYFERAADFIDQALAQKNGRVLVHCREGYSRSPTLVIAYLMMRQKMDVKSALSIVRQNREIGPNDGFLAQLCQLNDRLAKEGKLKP

Usually IC50 stands for the concentration needed to halve the response being measured. With `Cn1c(-c2ccccc2)c(-c2cn(CCC(=O)Nc3ccc(-c4ccccc4)cc3)nn2)c2cc(C(=O)O)c(O)cc21`, the IC50 in assay [1] was 30 µM; in assay [3], 31.1 µM; in assay [4], > 50 µM; in assay [5], > 50 µM. Further, in assay [2], the result was Active.
